Reference: ChEMBL document CHEMBL4020721 (Eur J Med Chem, 2017)

What was measured:
Mus musculus [1] = assay: Toxicity in BALB/c athymic nude mouse xenografted with human SNU5 cells assessed as body weight loss at 0.3 to 3 mg/kg, po administered once daily for 2 weeks; type: organism-based; conditions: in vivo, 336 h
Method in brief: (§1)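 Female/male BALB/c nude mice (5-6 weeks, SPF). NCI-H1993 cells (7×10^6 in 140 µL) or SNU-5 cells (6×10^6 in 200 µL) injected s.c. into the right flank. Dosing started at mean tumour volume 150-250 mm³ (NCI-H1993) or 100-200 mm³ (SNU-5). Randomized, n = 7 (NCI-H1993) or 6 (SNU-5) per group. Oral dosing once daily; vehicle controls. Body weight and signs of toxicity monitored during treatment.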

[2] = molecular target: Epidermal growth factor receptor (Homo sapiens, UniProt P00533); assay: Inhibition of EGFR (unknown origin) using FAM-labeled peptide as substrate preincubated for 5 to 10 mins followed by substrate/ATP addition measured after 30 to 60 mins by mobility shift assay
Method in brief: (§2)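 Caliper mobility-shift assay with FAM-labeled peptide substrate. Buffer: 50 mM HEPES pH 7.5, 0.0015% Brij-35, 10 mM MgCl2, 2 mM DTT, with kinase-specific enzyme levels. […] Incubation was 30-60 min at 28°C, stopped with EDTA buffer. Read-out was % conversion.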

[3] = molecular target: Mast/stem cell growth factor receptor Kit (Homo sapiens, UniProt P10721); assay: Inhibition of c-Kit (unknown origin) using FAM-labeled peptide as substrate preincubated for 5 to 10 mins followed by substrate/ATP addition measured after 30 to 60 mins by mobility shift assay; method in brief: as §2
SNU-5 = assay: Growth inhibition of human SNU5 cells after 72 hrs by CCK-8 assay; type: functional, cell-based; conditions: snu-5
NCI-H1993 [4] = assay: Antitumor activity against human NCI-H1993 cells xenografted in BALB/c athymic nude mouse assessed as tumor growth inhibition at 10 mg/kg, po administered once daily for 3 weeks; type: functional; conditions: 504 h, read-out: TGI
Method in brief: (§3)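 BALB/c nude mice, 5-6 weeks old, kept under SPF conditions, received 7×10^6 NCI-H1993 cells s.c. in the right flank. At 150-250 mm³ they were sorted and randomized, n=7 per group, with vehicle controls. Dosing was oral, once daily for 3 weeks. […] Mean±SEM, Student's t-test.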

NCI-H1993 [5] = assay: Growth inhibition of human NCI-H1993 cells after 72 hrs by CCK-8 assay; type: functional, cell-based; conditions: nci-h1993
[6] = Half life in Sprague-Dawley rat plasma at 1 mg/kg, iv by UPLC-MS/MS analysis; type: ADME, organism-based
Method in brief: (§4)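 Male Sprague-Dawley rats (180-220 g) were fasted overnight with free access to water. Dosing was intravenous (n=2) or oral at 6 mg/kg (n=3). Heparinized blood was drawn from 0 to 1440 min. Plasma was frozen at -20°C, then precipitated with acetonitrile containing internal standard, centrifuged and analysed by UPLC-MS/MS.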

[7] = molecular target: Platelet-derived growth factor receptor alpha (Homo sapiens, UniProt P16234); assay: Inhibition of PDGFRalpha (unknown origin) using FAM-labeled peptide as substrate preincubated for 5 to 10 mins followed by substrate/ATP addition measured after 30 to 60 mins by mobility shift assay; method in brief: as §2
[8] = Volume of distribution at steady state in Sprague-Dawley rat plasma at 1 mg/kg, iv by UPLC-MS/MS analysis; type: ADME, organism-based; conditions: read-out: Vdss
Method in brief: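 Male Sprague-Dawley rats (180-220 g), fasted overnight with water available, dosed iv (n=2). Blood on heparin collected from 0 to 1440 min. Plasma obtained by centrifugation and stored at -20°C. Proteins precipitated with acetonitrile containing internal standard, then UPLC-MS/MS. Vss taken from the iv data.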

[9] = molecular target: Platelet-derived growth factor receptor beta (Homo sapiens, UniProt P09619); assay: Inhibition of PDGFRbeta (unknown origin) using FAM-labeled peptide as substrate preincubated for 5 to 10 mins followed by substrate/ATP addition measured after 30 to 60 mins by mobility shift assay; method in brief: as §2
NCI-H1993 [10] = assay: Antitumor activity against human NCI-H1993 cells xenografted in BALB/c athymic nude mouse assessed as tumor growth inhibition at 1 mg/kg, po administered once daily for 3 weeks; type: functional; conditions: 504 h, read-out: TGI; method in brief: as §3
[11] = molecular target: Macrophage-stimulating protein receptor (Homo sapiens, UniProt Q04912); assay: Inhibition of RON (unknown origin) using FAM-labeled peptide as substrate preincubated for 5 to 10 mins followed by substrate/ATP addition measured after 30 to 60 mins by mobility shift assay; method in brief: as §2
Mus musculus [12] = assay: Toxicity in BALB/c athymic nude mouse xenografted with human SNU5 cells assessed as apparent toxicity parameters at 0.3 to 3 mg/kg, po administered once daily for 2 weeks; type: organism-based; conditions: in vivo, 336 h; method in brief: as §1
[13] = Clearance in Sprague-Dawley rat plasma at 1 mg/kg, iv by UPLC-MS/MS analysis; type: ADME, organism-based; method in brief: as §4
CYP1A2 = molecular target: T1, CYP1A2 (Homo sapiens, UniProt P05177); assay: Time dependent irreversible inhibition of CYP1A2 in human liver microsomes at 10 uM preincubated with compound followed by NADPH addition by LC-MS/MS analysis; type: ADME; conditions: liver microsomes
T1 sequence (P05177 whole entry): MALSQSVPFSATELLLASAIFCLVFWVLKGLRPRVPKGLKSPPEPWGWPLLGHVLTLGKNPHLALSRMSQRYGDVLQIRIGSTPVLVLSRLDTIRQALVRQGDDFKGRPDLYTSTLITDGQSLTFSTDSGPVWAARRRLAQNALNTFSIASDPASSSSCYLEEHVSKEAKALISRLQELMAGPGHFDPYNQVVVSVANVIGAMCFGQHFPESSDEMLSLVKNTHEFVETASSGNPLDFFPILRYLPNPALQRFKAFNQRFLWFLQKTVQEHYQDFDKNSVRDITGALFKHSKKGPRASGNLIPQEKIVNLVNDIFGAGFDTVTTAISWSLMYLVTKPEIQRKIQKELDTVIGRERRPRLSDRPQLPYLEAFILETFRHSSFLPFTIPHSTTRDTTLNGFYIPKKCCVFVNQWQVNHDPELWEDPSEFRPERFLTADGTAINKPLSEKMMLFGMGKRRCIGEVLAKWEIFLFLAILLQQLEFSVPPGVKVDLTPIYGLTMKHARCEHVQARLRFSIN
Method in brief: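 HLM (0.2 mg/ml) with 10 µM compound were preincubated 0, 5, 10 or 20 min at 37°C with 1 mM NADPH or PBS. Substrate cocktail (halved concentrations) plus NADPH was then added for 10 min. Metabolites were measured by LC-MS/MS. Kobs is the slope of relative activity versus preincubation time.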

[14] = molecular target: Hepatocyte growth factor receptor (Homo sapiens, UniProt P08581); assay: Inhibition of c-MET (unknown origin) using TK substrate-biotin peptide as substrate preincubated for 5 to 10 mins followed by ATP addition measured after 30 mins by HTRF assay
Mus musculus [15] = assay: Toxicity in BALB/c athymic nude mouse xenografted with human NCI-H1993 cells assessed as apparent toxicity parameters at 0.1 to 10 mg/kg, po administered once daily for 3 weeks; type: organism-based; conditions: in vivo, 504 h
[16] = molecular target: Proto-oncogene tyrosine-protein kinase receptor Ret (Homo sapiens, UniProt P07949); assay: Inhibition of RET (unknown origin) using FAM-labeled peptide as substrate preincubated for 5 to 10 mins followed by substrate/ATP addition measured after 30 to 60 mins by mobility shift assay; method in brief: as §2
Sequence of Proto-oncogene tyrosine-protein kinase receptor Ret (P07949 whole entry): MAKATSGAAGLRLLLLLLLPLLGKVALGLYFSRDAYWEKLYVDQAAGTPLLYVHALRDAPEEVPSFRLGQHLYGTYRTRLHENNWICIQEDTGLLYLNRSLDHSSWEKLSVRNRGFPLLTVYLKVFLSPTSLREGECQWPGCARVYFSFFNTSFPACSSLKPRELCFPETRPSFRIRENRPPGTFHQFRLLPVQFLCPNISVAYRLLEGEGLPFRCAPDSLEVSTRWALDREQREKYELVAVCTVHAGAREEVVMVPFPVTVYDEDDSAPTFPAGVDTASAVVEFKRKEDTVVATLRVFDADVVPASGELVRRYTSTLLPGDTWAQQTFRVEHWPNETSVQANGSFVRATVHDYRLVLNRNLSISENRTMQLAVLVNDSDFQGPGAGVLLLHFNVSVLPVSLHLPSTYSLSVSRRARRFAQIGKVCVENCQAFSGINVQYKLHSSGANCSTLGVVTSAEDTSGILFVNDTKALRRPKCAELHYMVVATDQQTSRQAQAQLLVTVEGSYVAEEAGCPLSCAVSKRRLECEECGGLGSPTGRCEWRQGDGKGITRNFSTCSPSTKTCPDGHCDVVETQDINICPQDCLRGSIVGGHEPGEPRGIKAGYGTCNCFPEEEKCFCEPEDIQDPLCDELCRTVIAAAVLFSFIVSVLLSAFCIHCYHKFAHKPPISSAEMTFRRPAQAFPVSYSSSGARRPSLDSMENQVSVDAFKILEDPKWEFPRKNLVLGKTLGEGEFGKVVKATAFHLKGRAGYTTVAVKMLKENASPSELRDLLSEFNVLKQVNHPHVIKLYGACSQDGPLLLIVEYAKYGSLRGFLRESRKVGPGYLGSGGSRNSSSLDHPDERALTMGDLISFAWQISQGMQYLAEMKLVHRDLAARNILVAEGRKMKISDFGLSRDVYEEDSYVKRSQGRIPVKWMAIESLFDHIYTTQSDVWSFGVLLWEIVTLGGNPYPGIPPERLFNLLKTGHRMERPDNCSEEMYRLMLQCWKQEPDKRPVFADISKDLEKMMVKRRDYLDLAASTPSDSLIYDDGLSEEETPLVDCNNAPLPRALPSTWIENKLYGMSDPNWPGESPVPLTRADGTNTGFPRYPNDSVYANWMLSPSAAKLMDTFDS

Sequence of Platelet-derived growth factor receptor alpha (P16234 whole entry): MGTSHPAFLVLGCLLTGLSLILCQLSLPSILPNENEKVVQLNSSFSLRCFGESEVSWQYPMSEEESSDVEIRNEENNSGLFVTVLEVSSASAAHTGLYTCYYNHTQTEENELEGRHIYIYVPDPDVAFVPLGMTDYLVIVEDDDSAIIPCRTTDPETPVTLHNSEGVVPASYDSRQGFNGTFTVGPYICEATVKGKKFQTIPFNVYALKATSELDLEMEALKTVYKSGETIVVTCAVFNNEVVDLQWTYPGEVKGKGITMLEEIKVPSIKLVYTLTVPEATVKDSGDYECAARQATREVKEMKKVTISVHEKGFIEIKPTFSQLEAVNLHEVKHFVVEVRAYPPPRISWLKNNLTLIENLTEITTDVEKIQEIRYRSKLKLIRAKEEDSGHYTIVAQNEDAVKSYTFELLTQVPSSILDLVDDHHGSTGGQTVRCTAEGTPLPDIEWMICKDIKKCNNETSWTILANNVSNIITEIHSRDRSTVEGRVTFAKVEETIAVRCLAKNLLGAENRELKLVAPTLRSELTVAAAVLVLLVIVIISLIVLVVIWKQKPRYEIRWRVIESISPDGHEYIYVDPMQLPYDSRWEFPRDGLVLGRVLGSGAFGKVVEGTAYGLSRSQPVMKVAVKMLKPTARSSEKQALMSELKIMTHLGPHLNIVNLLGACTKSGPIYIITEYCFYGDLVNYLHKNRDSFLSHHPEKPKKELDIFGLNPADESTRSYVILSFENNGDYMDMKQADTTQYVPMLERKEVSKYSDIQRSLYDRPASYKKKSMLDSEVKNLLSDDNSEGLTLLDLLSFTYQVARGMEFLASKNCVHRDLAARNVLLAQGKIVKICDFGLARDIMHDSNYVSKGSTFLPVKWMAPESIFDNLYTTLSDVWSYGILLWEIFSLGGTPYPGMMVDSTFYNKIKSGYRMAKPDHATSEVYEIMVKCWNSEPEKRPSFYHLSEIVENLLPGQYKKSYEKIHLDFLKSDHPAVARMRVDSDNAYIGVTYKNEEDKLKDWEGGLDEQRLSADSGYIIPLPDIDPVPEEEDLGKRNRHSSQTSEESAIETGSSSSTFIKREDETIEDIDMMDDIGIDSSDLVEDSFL
Sequence of Platelet-derived growth factor receptor beta (P09619 whole entry): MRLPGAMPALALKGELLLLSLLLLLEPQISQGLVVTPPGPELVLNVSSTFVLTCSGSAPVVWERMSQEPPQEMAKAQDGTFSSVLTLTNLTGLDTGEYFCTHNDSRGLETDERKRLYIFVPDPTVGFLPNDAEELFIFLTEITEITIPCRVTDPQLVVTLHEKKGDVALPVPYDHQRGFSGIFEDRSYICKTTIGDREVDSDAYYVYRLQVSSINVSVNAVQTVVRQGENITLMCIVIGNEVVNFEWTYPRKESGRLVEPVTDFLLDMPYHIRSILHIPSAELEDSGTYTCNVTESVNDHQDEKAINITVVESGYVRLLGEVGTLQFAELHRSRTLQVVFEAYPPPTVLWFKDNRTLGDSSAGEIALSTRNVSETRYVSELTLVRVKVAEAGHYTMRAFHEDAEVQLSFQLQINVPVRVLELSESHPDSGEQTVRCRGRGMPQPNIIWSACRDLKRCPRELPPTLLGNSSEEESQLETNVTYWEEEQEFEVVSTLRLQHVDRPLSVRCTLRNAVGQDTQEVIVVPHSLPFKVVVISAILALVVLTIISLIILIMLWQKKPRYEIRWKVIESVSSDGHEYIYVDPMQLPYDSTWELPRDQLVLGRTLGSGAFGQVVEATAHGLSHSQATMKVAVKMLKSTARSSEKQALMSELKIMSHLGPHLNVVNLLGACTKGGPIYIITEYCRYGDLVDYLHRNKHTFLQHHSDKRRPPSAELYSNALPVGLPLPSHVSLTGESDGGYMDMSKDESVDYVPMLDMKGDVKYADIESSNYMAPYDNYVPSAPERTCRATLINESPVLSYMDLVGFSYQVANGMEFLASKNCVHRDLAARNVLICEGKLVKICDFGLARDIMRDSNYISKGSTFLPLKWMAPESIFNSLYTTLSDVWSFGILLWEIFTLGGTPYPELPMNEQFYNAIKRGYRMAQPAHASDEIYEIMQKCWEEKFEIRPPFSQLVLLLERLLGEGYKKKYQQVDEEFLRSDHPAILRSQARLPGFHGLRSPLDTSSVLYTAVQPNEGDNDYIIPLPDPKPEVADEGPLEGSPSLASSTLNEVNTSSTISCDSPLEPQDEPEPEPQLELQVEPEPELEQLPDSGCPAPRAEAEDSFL
Sequence of Mast/stem cell growth factor receptor Kit (P10721 whole entry): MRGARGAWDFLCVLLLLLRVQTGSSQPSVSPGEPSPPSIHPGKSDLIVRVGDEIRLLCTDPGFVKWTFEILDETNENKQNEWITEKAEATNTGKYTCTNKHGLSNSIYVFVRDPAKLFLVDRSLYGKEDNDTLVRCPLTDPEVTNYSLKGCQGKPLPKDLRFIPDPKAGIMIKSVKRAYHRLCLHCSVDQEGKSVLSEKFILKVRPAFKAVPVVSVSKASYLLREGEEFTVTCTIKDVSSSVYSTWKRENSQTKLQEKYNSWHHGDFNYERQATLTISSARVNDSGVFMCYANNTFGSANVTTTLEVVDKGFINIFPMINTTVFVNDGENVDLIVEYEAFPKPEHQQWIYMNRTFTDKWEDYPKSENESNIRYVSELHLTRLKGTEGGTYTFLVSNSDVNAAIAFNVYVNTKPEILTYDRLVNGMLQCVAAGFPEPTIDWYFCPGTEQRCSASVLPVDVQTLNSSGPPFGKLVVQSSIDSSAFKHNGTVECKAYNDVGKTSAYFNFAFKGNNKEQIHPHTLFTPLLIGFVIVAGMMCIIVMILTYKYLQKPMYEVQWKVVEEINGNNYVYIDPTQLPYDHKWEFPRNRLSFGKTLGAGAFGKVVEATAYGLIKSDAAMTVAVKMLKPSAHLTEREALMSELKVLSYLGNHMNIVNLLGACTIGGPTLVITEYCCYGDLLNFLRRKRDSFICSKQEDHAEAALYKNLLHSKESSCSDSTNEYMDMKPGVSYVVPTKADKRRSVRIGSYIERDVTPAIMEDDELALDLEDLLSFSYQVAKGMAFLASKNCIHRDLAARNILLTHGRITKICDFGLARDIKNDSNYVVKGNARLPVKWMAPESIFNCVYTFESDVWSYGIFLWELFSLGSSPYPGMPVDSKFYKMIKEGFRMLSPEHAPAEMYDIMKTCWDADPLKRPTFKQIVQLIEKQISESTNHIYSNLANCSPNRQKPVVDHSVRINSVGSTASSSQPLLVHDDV

## CC(c1cc2cc(-c3cnn(C)c3)cnc2cc1F)n1nnc2ncc(-c3cnn(CCO)c3)nc21 (stereo in doubt; 14)
Mus musculus [1]
  Activity: Non-Toxic
[2]
  IC50: > 30000 nM
[3]
  IC50: 5400 nM
SNU-5
  IC50: 2 nM
NCI-H1993 [4]
  inhibition in vivo at 10 mg/kg: 90.8%
NCI-H1993 [5]
  IC50: 1.1 nM
[6]
  half-life: 3.7 h
[7]
  IC50: 2360 nM
[8]
  Vd: 2.1 L/kg
[9]
  IC50: > 30000 nM
NCI-H1993 [10]
  inhibition in vivo at 1 mg/kg: 78.7%
[11]
  IC50: 731 nM
Mus musculus [12]
  Activity: Non-Toxic
[13]
  clearance: 9.67 mL/min/kg
CYP1A2
  inhibition at 10 µM: < 50%
[14]
  IC50: 0.6 nM
Mus musculus [15]
  Activity: Non-Toxic
[16]
  IC50: > 30000 nM
